Columns and labels:
Oryctolagus cuniculus [1] = species: Oryctolagus cuniculus; assay: In vitro inhibition of potassium-contracted rabbit aorta strips; format: functional
In short: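 Rabbit thoracic aorta strips contracted with potassium chloride (100 mM) in the presence of calcium. IC50 is the drug concentration giving 50% relaxation, reported with 95% confidence intervals.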

Oryctolagus cuniculus [2] = species: Oryctolagus cuniculus; assay: In vitro evaluation for the inhibition of potassium-contracted rabbit aorta strips by vasorelaxant assay.; format: functional
In short: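 Rabbit thoracic aorta strips contracted with potassium chloride (100 mM) in the presence of calcium. IC50 taken as the drug concentration giving 50% relaxation of the contraction, reported with 95% confidence intervals.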

SMILES	IC50 (Oryctolagus cuniculus [1])	IC50 (Oryctolagus cuniculus [2])
CC1=C(C(=O)OC(C)C)C(c2ccccc2C(F)(F)F)N(C(=O)OC2CCCN(Cc3ccccc3)C2)C(=O)N1 (configuration not stated)	130 nM	–
CC1=C(C(=O)OC(C)C)C(c2cccc([N+](=O)[O-])c2)N(CCCN(C)Cc2ccccc2)C(S)=N1 (configuration not stated)	72 nM	–
CCO/C(O)=C1\C(C)=NC(=S)N(C(=O)OCCN(C)Cc2ccccc2)C1c1cccc([N+](=O)[O-])c1 (configuration not stated)	29 nM	–
CCOC(=O)N1C(=S)N=C(C)/C(=C(/O)OCCN(C)Cc2ccccc2)C1c1cccc([N+](=O)[O-])c1 (configuration not stated)	34 nM	–
CC1=C(C(=O)OC(C)C)C(c2ccccc2[N+](=O)[O-])N(C(=O)OC2CCN(Cc3ccccc3)CC2)C(=O)N1 (configuration not stated)	8 nM	–
CC1=C(C(=O)OC(C)C)C(c2cccc([N+](=O)[O-])c2)N(C(=O)O[C@H](C)CN(C)Cc2ccccc2)C(=O)N1 (some centres not stated)	64 nM	–
CC1=C(C(=O)OC(C)C)C(c2ccccc2C(F)(F)F)N(C(=O)O[C@@H]2CCN(Cc3ccccc3)C2)C(=O)N1 (some centres not stated)	360 nM	–
CCO/C(O)=C1\C(C)=NC(=S)N(C(=O)OC(C)C)C1c1ccccc1C(F)(F)F (configuration not stated)	50 nM	–
CC1=C(C(=O)OCC(C)C)C(c2ccccc2C(F)(F)F)N(C(=O)OC2CCN(Cc3ccccc3)CC2)C(=O)N1 (configuration not stated)	98 nM	–
CCOC(=O)N1C(=S)N=C(C)/C(=C(/O)OCCN(C)Cc2ccccc2)C1c1ccccc1C(F)(F)F (configuration not stated)	22 nM	–
CC1=C(C(=O)OC(C)C)C(c2cccc([N+](=O)[O-])c2)N(C(=O)OC2CCN(Cc3ccccc3)CC2)C(=O)N1 (configuration not stated)	12 nM	–
CC1=C(C(=O)OC(C)C)C(c2ccccc2C(F)(F)F)N(CCC2CCN(Cc3ccccc3)CC2)C(S)=N1 (configuration not stated)	120 nM	–
CC1=C(C(=O)OC(C)C)C(c2ccccc2C(F)(F)F)N(C(=O)O[C@H]2CCN(Cc3ccccc3)C2)C(=O)N1 (some centres not stated)	790 nM	–
CCO/C(O)=C1\C(C)=NC(=S)N(C(=O)OCCN(C)Cc2ccccc2)C1c1ccccc1C(F)(F)F (configuration not stated)	23 nM	–
CCCN1C(S)=NC(C)=C(C(=O)OC2CCN(Cc3ccccc3)CC2)C1c1ccccc1C(F)(F)F (configuration not stated)	> 1000 nM	–
CCOC(=O)N1C(=S)N=C(C)/C(=C(/O)OCC)C1c1cccc([N+](=O)[O-])c1 (configuration not stated)	17 nM	–
CC1=C(C(=O)OC(C)C)C(c2cccc([N+](=O)[O-])c2)N(C(=O)O[C@@H](C)CN(C)Cc2ccccc2)C(=O)N1 (some centres not stated)	57 nM	–
CCOC(=O)C1=C(C)N=C(S)NC1c1cccc([N+](=O)[O-])c1 (configuration not stated)	> 1000 nM	–
CCOC(=O)N1C(=S)N=C(C)/C(=C(/O)OCC)C1c1ccccc1C(F)(F)F (configuration not stated)	41 nM	–
CCOC(=O)C1=C(COCCN)NC(C)=C(C(=O)OC)C1c1ccccc1Cl (configuration not stated) [AMLODIPINE]	3 nM	–
COC(=O)C1=C(C)NC(C)=C(C(=O)OC)C1c1ccccc1[N+](=O)[O-] [NIFEDIPINE]	–	2 nM

More lines, main results first:

IC50 (Oryctolagus cuniculus [1])	SMILES	IC50 (Oryctolagus cuniculus [2])
4 nM	CC1=NC(=S)N(C(=O)OC2CCN(Cc3ccccc3)CC2)C(c2cccc([N+](=O)[O-])c2)/C1=C(\O)OC(C)C (configuration not stated)	–
5 nM	CC1=NC(=S)N(C(=O)OC2CCN(Cc3ccccc3)CC2)C(c2ccccc2C(F)(F)F)/C1=C(\O)OC(C)C (configuration not stated)	–
2 nM	CC1=NC(=S)N(C(=O)OC2CCN(Cc3ccccc3)CC2)C(c2ccccc2[N+](=O)[O-])/C1=C(\O)OC(C)C (configuration not stated)	–
> 1000 nM	CC1=NC(=S)N(C(=O)OC2CCN(Cc3ccc(F)cc3)CC2)[C@@H](c2ccccc2C(F)(F)F)/C1=C(\O)OC(C)C	–
9 nM	CCO/C(O)=C1\C(C)=NC(=S)N(C(=O)OC2CCN(Cc3ccccc3)CC2)C1c1ccccc1C(F)(F)F (configuration not stated)	–
55 nM	CC1=C(C(=O)OC(C)C)C(c2ccccc2C(F)(F)F)N(C(=O)OC2CCN(Cc3ccc(Cl)cc3)CC2)C(=O)N1 (configuration not stated)	–
50 nM	CC1=C(C(=O)OC(C)C)C(c2ccccc2C(F)(F)F)N(C(=O)OC2CCN(Cc3ccccc3)CC2)C(=O)N1 (configuration not stated)	–
2 nM	CCO/C(O)=C1\C(C)=NC(=S)N(C(=O)O[C@H]2CCN(Cc3ccccc3)C2)C1c1ccccc1C(F)(F)F (some centres not stated)	–
5 nM	CC1=NC(=S)N(C(=O)OC2CCN(Cc3ccccc3)CC2)C(c2ccccc2Cl)/C1=C(\O)OC(C)C (configuration not stated)	–
15 nM	CC1=NC(=S)N(C(=O)OC2CCN(Cc3ccc(F)cc3)CC2)[C@H](c2ccccc2C(F)(F)F)/C1=C(\O)OC(C)C	–
7 nM	CC1=NC(=S)N(C(=O)OC2CCN(Cc3ccc(F)cc3)CC2)C(c2ccccc2C(F)(F)F)/C1=C(\O)OC(C)C (configuration not stated)	–
